Measurements as given in ChEMBL document CHEMBL4368943 (J Med Chem, 2019).
The source made the active and inactive calls. No cut-off for these calls is given here.

Columns and labels:
[1] = biological target: T1, von Hippel-Lindau disease tumor suppressor/Estrogen receptor/Cullin-2 (Homo sapiens, UniProt P03372+P40337+Q13617); assay: Protac activity against VHL/cullin2/ERalpha in human MCF7 cells assessed as ERalpha degradation by measuring ER protein/GADPH ratio at 1 nM after 4 hrs by Western blot analysis relative to control; type: cell-based
Procedure, shortened: (§1)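 MCF-7 cells (DMEM, 10% FBS, passages 3−8) exposed 4 h. Lysed in RIPA with protease inhibitors; equal protein on 10% SDS-PAGE, PVDF, anti-ERα blot. Membranes stripped and reprobed for GAPDH. ERα/GAPDH ratio normalized to DMSO = 100; DC50 from densitometry of the dose series.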
Target sequence in this assay (P03372 whole entry, looked up): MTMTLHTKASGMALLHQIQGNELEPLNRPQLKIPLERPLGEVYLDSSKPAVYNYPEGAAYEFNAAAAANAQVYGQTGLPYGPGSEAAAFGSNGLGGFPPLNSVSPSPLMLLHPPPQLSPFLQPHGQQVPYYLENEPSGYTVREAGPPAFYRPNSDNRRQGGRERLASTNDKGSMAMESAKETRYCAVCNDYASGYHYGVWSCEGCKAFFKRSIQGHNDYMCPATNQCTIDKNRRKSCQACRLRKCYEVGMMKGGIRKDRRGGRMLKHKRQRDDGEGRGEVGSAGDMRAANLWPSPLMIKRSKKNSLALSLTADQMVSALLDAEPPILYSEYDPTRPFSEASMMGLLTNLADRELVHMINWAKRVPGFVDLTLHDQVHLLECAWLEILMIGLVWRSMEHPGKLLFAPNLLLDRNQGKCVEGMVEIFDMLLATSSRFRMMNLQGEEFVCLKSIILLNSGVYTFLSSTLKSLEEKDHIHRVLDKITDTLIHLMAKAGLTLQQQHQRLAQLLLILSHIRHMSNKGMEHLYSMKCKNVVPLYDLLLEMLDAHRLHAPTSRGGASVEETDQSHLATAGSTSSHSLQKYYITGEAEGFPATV
Target sequence in this assay (P40337 whole entry, looked up): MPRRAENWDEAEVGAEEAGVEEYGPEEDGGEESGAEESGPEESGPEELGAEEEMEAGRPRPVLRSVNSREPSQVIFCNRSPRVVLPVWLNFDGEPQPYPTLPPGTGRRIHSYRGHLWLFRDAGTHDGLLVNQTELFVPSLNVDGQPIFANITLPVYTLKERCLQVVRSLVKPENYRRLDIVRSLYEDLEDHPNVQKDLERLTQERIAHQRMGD
Target sequence in this assay (Q13617 whole entry, looked up): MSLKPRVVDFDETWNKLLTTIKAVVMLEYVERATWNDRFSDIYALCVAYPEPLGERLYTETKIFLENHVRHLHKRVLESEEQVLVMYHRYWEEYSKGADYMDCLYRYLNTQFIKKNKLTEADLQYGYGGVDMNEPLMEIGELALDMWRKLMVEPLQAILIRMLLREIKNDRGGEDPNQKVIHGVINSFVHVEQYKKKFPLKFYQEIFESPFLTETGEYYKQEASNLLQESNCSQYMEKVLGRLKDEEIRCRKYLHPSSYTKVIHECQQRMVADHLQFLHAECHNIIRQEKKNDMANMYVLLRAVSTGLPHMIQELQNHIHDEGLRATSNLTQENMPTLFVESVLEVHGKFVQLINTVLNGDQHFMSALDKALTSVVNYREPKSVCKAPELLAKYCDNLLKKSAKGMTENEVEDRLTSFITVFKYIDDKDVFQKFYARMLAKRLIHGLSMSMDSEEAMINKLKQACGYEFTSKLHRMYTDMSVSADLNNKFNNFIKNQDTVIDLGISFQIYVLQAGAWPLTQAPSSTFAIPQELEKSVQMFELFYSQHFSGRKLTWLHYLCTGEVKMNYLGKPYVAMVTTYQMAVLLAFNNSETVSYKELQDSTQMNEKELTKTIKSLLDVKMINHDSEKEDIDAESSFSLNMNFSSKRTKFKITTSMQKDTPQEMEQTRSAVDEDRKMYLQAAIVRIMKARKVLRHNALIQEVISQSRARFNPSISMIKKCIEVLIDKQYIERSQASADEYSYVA

[2] = biological target: T1, von Hippel-Lindau disease tumor suppressor/Estrogen receptor/Cullin-2; assay: Protac activity against VHL/cullin2/ERalpha in human MCF7 cells assessed as ERalpha degradation by measuring ER protein/GADPH ratio at 10 nM after 4 hrs by Western blot analysis relative to control; type: cell-based; procedure, shortened: as §1
Target sequence in this assay (P03372 whole entry, looked up): as the sequence (P03372 whole entry, looked up) above
Target sequence in this assay (P40337 whole entry, looked up): as the sequence (P40337 whole entry, looked up) above
Target sequence in this assay (Q13617 whole entry, looked up): as the sequence (Q13617 whole entry, looked up) above

[3] = biological target: T1, von Hippel-Lindau disease tumor suppressor/Estrogen receptor/Cullin-2; assay: Protac activity against VHL/cullin2/ERalpha in human MCF7 cells assessed as ERalpha degradation by measuring ER protein/GADPH ratio at 100 nM after 4 hrs by Western blot analysis relative to control; type: cell-based; procedure, shortened: as §1
Target sequence in this assay (P03372 whole entry, looked up): as the sequence (P03372 whole entry, looked up) above
Target sequence in this assay (P40337 whole entry, looked up): as the sequence (P40337 whole entry, looked up) above
Target sequence in this assay (Q13617 whole entry, looked up): as the sequence (Q13617 whole entry, looked up) above

[4] = biological target: T1, von Hippel-Lindau disease tumor suppressor/Estrogen receptor/Cullin-2; assay: Protac activity against VHL/cullin2/ERalpha in human MCF7 cells assessed as ERalpha degradation by measuring ER protein/GADPH ratio at 1000 nM after 4 hrs by Western blot analysis relative to control; type: cell-based; procedure, shortened: as §1
Target sequence in this assay (P03372 whole entry, looked up): as the sequence (P03372 whole entry, looked up) above
Target sequence in this assay (P40337 whole entry, looked up): as the sequence (P40337 whole entry, looked up) above
Target sequence in this assay (Q13617 whole entry, looked up): as the sequence (Q13617 whole entry, looked up) above

[5] = biological target: T1, von Hippel-Lindau disease tumor suppressor/Estrogen receptor/Cullin-2; assay: Protac activity against VHL/cullin2/ERalpha in human MCF7 cells assessed as ERalpha degradation after 4 hrs by Western blot analysis; type: cell-based; procedure, shortened: as §1
Target sequence in this assay (P03372 whole entry): as the sequence (P03372 whole entry, looked up) above
Target sequence in this assay (P40337 whole entry): as the sequence (P40337 whole entry, looked up) above
Target sequence in this assay (Q13617 whole entry): as the sequence (Q13617 whole entry, looked up) above

[6] = biological target: T1, von Hippel-Lindau disease tumor suppressor/Estrogen receptor/Cullin-2; assay: Protac activity against VHL/cullin2/ERalpha in human MCF7 cells assessed as ERalpha degradation by measuring ER protein/GAPDH ratio at 0.03 nM after 4 hrs by Western blot analysis relative to control; type: cell-based; procedure, shortened: as §1
Target sequence in this assay (P03372 whole entry, looked up): as the sequence (P03372 whole entry, looked up) above
Target sequence in this assay (P40337 whole entry, looked up): as the sequence (P40337 whole entry, looked up) above
Target sequence in this assay (Q13617 whole entry, looked up): as the sequence (Q13617 whole entry, looked up) above

[7] = biological target: T1, von Hippel-Lindau disease tumor suppressor/Estrogen receptor/Cullin-2; assay: Protac activity against VHL/cullin2/ERalpha in human MCF7 cells assessed as ERalpha degradation by measuring ER protein/GAPDH ratio at 0.3 nM after 4 hrs by Western blot analysis relative to control; type: cell-based; procedure, shortened: as §1
Target sequence in this assay (P03372 whole entry, looked up): as the sequence (P03372 whole entry, looked up) above
Target sequence in this assay (P40337 whole entry, looked up): as the sequence (P40337 whole entry, looked up) above
Target sequence in this assay (Q13617 whole entry, looked up): as the sequence (Q13617 whole entry, looked up) above

[8] = biological target: T1, von Hippel-Lindau disease tumor suppressor/Estrogen receptor/Cullin-2; assay: Protac activity against VHL/cullin2/ERalpha in human MCF7 cells assessed as ERalpha degradation by measuring ER protein/GAPDH ratio at 0.6 nM after 4 hrs by Western blot analysis relative to control; type: cell-based; procedure, shortened: as §1
[9] = biological target: T1, von Hippel-Lindau disease tumor suppressor/Estrogen receptor/Cullin-2; assay: Protac activity against VHL/cullin2/ERalpha in human MCF7 cells assessed as ERalpha degradation by measuring ER protein/GAPDH ratio at 5 nM after 4 hrs by Western blot analysis relative to control; type: cell-based; procedure, shortened: as §1
[10] = biological target: T1, von Hippel-Lindau disease tumor suppressor/Estrogen receptor/Cullin-2; assay: Protac activity against VHL/cullin2/ERalpha in human MCF7 cells assessed as ERalpha degradation by measuring ER protein/GAPDH ratio at 30 nM after 4 hrs by Western blot analysis relative to control; type: cell-based; procedure, shortened: as §1
[11] = biological target: T1, von Hippel-Lindau disease tumor suppressor/Estrogen receptor/Cullin-2; assay: Protac activity against VHL/cullin2/ERalpha in human MCF7 cells assessed as ERalpha degradation by measuring ER protein/GAPDH ratio at 300 nM after 4 hrs by Western blot analysis relative to control; type: cell-based; procedure, shortened: as §1
[12] = biological target: T1, von Hippel-Lindau disease tumor suppressor/Estrogen receptor/Cullin-2; assay: Protac activity against VHL/cullin2/ERalpha in human T47D cells assessed as ERalpha degradation by measuring ER protein/GAPDH ratio at 0.03 nM after 4 hrs by Western blot analysis relative to control; type: cell-based
Procedure, shortened: (§2)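 T47D cells (DMEM, 10% FBS, passages 3−8) exposed 4 h over a dose series. RIPA lysates, equal protein, 10% SDS-PAGE, anti-ERα Western blot. ERα band density normalized to GAPDH; DC50 derived from the quantified dose–response.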

[13] = biological target: T1, von Hippel-Lindau disease tumor suppressor/Estrogen receptor/Cullin-2; assay: Protac activity against VHL/cullin2/ERalpha in human T47D cells assessed as ERalpha degradation by measuring ER protein/GAPDH ratio at 0.1 nM after 4 hrs by Western blot analysis relative to control; type: cell-based; procedure, shortened: as §2
[14] = biological target: T1, von Hippel-Lindau disease tumor suppressor/Estrogen receptor/Cullin-2; assay: Protac activity against VHL/cullin2/ERalpha in human T47D cells assessed as ERalpha degradation by measuring ER protein/GAPDH ratio at 0.3 nM after 4 hrs by Western blot analysis relative to control; type: cell-based; procedure, shortened: as §2
[15] = biological target: T1, von Hippel-Lindau disease tumor suppressor/Estrogen receptor/Cullin-2; assay: Protac activity against VHL/cullin2/ERalpha in human T47D cells assessed as ERalpha degradation by measuring ER protein/GAPDH ratio at 0.6 nM after 4 hrs by Western blot analysis relative to control; type: cell-based; procedure, shortened: as §2
[16] = biological target: T1, von Hippel-Lindau disease tumor suppressor/Estrogen receptor/Cullin-2; assay: Protac activity against VHL/cullin2/ERalpha in human T47D cells assessed as ERalpha degradation by measuring ER protein/GAPDH ratio at 1 nM after 4 hrs by Western blot analysis relative to control; type: cell-based; procedure, shortened: as §2
[17] = biological target: T1, von Hippel-Lindau disease tumor suppressor/Estrogen receptor/Cullin-2; assay: Protac activity against VHL/cullin2/ERalpha in human T47D cells assessed as ERalpha degradation by measuring ER protein/GAPDH ratio at 5 nM after 4 hrs by Western blot analysis relative to control; type: cell-based; procedure, shortened: as §2
[18] = biological target: T1, von Hippel-Lindau disease tumor suppressor/Estrogen receptor/Cullin-2; assay: Protac activity against VHL/cullin2/ERalpha in human T47D cells assessed as ERalpha degradation by measuring ER protein/GAPDH ratio at 10 nM after 4 hrs by Western blot analysis relative to control; type: cell-based; procedure, shortened: as §2
[19] = biological target: T1, von Hippel-Lindau disease tumor suppressor/Estrogen receptor/Cullin-2; assay: Protac activity against VHL/cullin2/ERalpha in human T47D cells assessed as ERalpha degradation by measuring ER protein/GAPDH ratio at 30 nM after 4 hrs by Western blot analysis relative to control; type: cell-based; procedure, shortened: as §2
[20] = biological target: T1, von Hippel-Lindau disease tumor suppressor/Estrogen receptor/Cullin-2; assay: Protac activity against VHL/cullin2/ERalpha in human T47D cells assessed as ERalpha degradation by measuring ER protein/GAPDH ratio at 100 nM after 4 hrs by Western blot analysis relative to control; type: cell-based; procedure, shortened: as §2
[21] = biological target: T1, von Hippel-Lindau disease tumor suppressor/Estrogen receptor/Cullin-2; assay: Protac activity against VHL/cullin2/ERalpha in human T47D cells assessed as ERalpha degradation by measuring ER protein/GAPDH ratio at 300 nM after 4 hrs by Western blot analysis relative to control; type: cell-based; procedure, shortened: as §2
[22] = biological target: T1, von Hippel-Lindau disease tumor suppressor/Estrogen receptor/Cullin-2; assay: Protac activity against VHL/cullin2/ERalpha in human T47D cells assessed as ERalpha degradation by measuring ER protein/GAPDH ratio at 1000 nM after 4 hrs by Western blot analysis relative to control; type: cell-based; procedure, shortened: as §2
[23] = biological target: T1, von Hippel-Lindau disease tumor suppressor/Estrogen receptor/Cullin-2; assay: Protac activity against VHL/cullin2/ERalpha in human T47D cells assessed as ERalpha degradation after 4 hrs by Western blot analysis; type: cell-based; procedure, shortened: as §2
Target sequence in this assay (P03372 whole entry): as the sequence (P03372 whole entry, looked up) above
Target sequence in this assay (P40337 whole entry): as the sequence (P40337 whole entry, looked up) above
Target sequence in this assay (Q13617 whole entry): as the sequence (Q13617 whole entry, looked up) above

[24] = biological target: T1, von Hippel-Lindau disease tumor suppressor/Estrogen receptor/Cullin-2; assay: Protac activity against VHL/cullin2/ERalpha in human MCF7 cells assessed as ERalpha degradation by measuring reduction in ER protein level at 30 nM after 1 hr by Western blot analysis relative to control; type: cell-based; parameters: scale not given: the % may be the effect or the level left
Procedure, shortened: (§3)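 Time course: cells given 30 nM degrader and harvested at time points from 1 h up to 24 h. ERα assessed by Western blot against a GAPDH loading control, with levels taken relative to DMSO.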

[25] = biological target: T1, von Hippel-Lindau disease tumor suppressor/Estrogen receptor/Cullin-2; assay: Protac activity against VHL/cullin2/ERalpha in human MCF7 cells assessed as ERalpha degradation by measuring reduction in ER protein level at 30 nM after 3 hrs by Western blot analysis relative to control; type: cell-based; parameters: scale not given: the % may be the effect or the level left; procedure, shortened: as §3
[26] = biological target: T1, von Hippel-Lindau disease tumor suppressor/Estrogen receptor/Cullin-2; assay: Protac activity against VHL/cullin2/ERalpha in human T47D cells assessed as ERalpha degradation by measuring reduction in ER protein level at 30 nM after 1 to 3 hrs by Western blot analysis relative to control; type: cell-based; procedure, shortened: as §3
[27] = biological target: T1, von Hippel-Lindau disease tumor suppressor/Estrogen receptor/Cullin-2; assay: Protac activity against VHL/cullin2/ERalpha in human MCF7 cells assessed as ERalpha degradation by measuring reduction in ER protein level pre-treated with raloxifene for 2 hrs followed by compound exposure at 30 nM for 4 hrs by Western blot analysis; type: cell-based
[28] = system: MCF7; assay: Inhibition of cell growth in human MCF7 cells after 4 days by wst-8-based colorimetric analysis; type: functional; conditions: MCF7, 96 h
Procedure, shortened: (§4)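 Cells seeded at 1500/well overnight, then exposed to graded compound doses for 4 days. Growth read by colorimetric WST-8 assay. GI50 from fitted curves. MCF-7 cells were kept in DMEM, 10% FBS, passages 3−8; human mammary epithelial cells were run the same way.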

[29] = system: MCF7; assay: Inhibition of cell growth in human MCF7 cells after 4 days by wst-8-based colorimetric analysis relative to control; type: functional; procedure, shortened: as §4
[30] = system: MDA-MB-231; assay: Inhibition of cell growth in human MDA-MB-231 cells at 10^-13 to 10^-5 M after 4 days by wst-8-based colorimetric analysis; type: functional
[31] = Inhibition of cell growth in primary human mammary epithelial cells at 10^-13 to 10^-6 M after 4 days by wst-8-based colorimetric analysis; conditions: 96 h; procedure, shortened: as §4
[32] = system: MCF7; assay: Antiproliferative activity against human MCF7 cells at 10 to 300 nM after 5 days by crystal violet staining based assay; type: functional, cell-based
Procedure, shortened: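 MCF-7 cells in DMEM with 10% FBS and penicillin/streptomycin, passages 3−8, exposed to compounds at 10, 100 and 300 nM for 5 days, then fixed and stained with crystal violet.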

[33] = biological target: T1, von Hippel-Lindau disease tumor suppressor/Estrogen receptor/Cullin-2; assay: Protac activity against VHL/cullin2/ERalpha in human MCF7 cells assessed as ERalpha degradation by measuring ER protein/GAPDH ratio at 0.1 nM after 4 hrs by Western blot analysis relative to control; type: cell-based; procedure, shortened: as §1
[34] = biological target: T1, von Hippel-Lindau disease tumor suppressor/Estrogen receptor/Cullin-2; assay: Protac activity against VHL/cullin2/ERalpha in human MCF7 cells assessed as ERalpha degradation by measuring reduction in ER protein level pre-treated with carfilzomib for 2 hrs followed by compound exposure at 30 nM for 4 hrs by Western blot analysis; type: cell-based
[35] = biological target: T1, von Hippel-Lindau disease tumor suppressor/Estrogen receptor/Cullin-2; assay: Protac activity against VHL/cullin2/ERalpha in human T47D cells assessed as ERalpha degradation by measuring reduction in ER protein level at 30 nM after 1 to 24 hrs hrs by Western blot analysis relative to control; type: cell-based; procedure, shortened: as §3

- Ratio [1]: 8
- Ratio [2]: 0.3
- Ratio [3]: 0.3
- Ratio [4]: 13
- DC50 [5]: 0.17 nM
- Ratio [6]: 84
- Ratio [7]: 28
- Ratio [8]: 12
- Ratio [9]: 0.3
- Ratio [10]: 0.3
- Ratio [11]: 0.3
- Ratio [12]: 84
- Ratio [13]: 73
- Ratio [14]: 62
- Ratio [15]: 58
- Ratio [16]: 33
- Ratio [17]: 4
- Ratio [18]: 3
- Ratio [19]: 2
- Ratio [20]: 4
- Ratio [21]: 6
- Ratio [22]: 25
- DC50 [23]: 0.43 nM
- Activity [24]: > 80%
- Activity [25]: 100%
- Activity [26]: Active
- Activity [27]: inactive
- GI50 [28]: 0.77 nM
- Ratio [33]: 76
- Activity [34]: inactive
- Activity [35]: Active
SMILES: CCN(CCCCCOCC(=O)N[C@H](C(=O)N1C[C@H](O)C[C@H]1C(=O)N[C@@H](C)c1ccc(-c2scnc2C)cc1)C(C)(C)C)CCOc1ccc(C(=O)c2c(-c3ccc(O)cc3)sc3cc(O)ccc23)cc1
- Imax [29]: 57.5%
- growth inhibition (GI) [30]: inactive
- Activity [31]: Non-Toxic
- Activity [32]: Active
